From ChEMBL document CHEMBL4004839, “Targeting Bacillosamine Biosynthesis in Bacterial Pathogens: Development of Inhibitors to a Bacterial Amino-Sugar Acetyltransferase from Campylobacter jejuni” (J Med Chem, 2017)
Calls of active or inactive are those of the source. The rule behind the calls is not given here.

What was measured:
[1] = molecular target: T1, UDP-N-acetylbacillosamine N-acetyltransferase (Campylobacter jejuni subsp. jejuni serotype O:2 (strain ATCC 700819 /NCTC 11168), UniProt Q0P9D1); test: Inhibition of Campylobacter jejuni NCTC 11168 PglD acetyltransferase expressed in Escherichia coli BL-21(DE3) strain (Stratagene) assessed as release of CoASH preincubated for 30 mins followed by addition of 300 uM AcCoA and 500 uM UDP-4-aminosugar as substrate by Ellman's method
T1 sequence (Q0P9D1 whole entry): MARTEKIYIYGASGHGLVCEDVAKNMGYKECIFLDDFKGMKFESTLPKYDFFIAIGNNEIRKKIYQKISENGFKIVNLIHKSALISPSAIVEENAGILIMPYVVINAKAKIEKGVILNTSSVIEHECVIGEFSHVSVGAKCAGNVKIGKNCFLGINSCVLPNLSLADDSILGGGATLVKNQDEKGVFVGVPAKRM
How it was run: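 Continuous DTNB read-out of CoASH release. Inhibitor (DMSO stock) preincubated 30 min at RT with PglD in 50 mM HEPES pH 7.8, 1 mM MgCl2, 0.05 mg/mL BSA, 0.001% Triton X-100. […] Initial rates over 5 min at RT, A412. IC50 derived.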

[2] = molecular target: T2, UDP-N-acetylbacillosamine N-acetyltransferase (Campylobacter jejuni subsp. jejuni serotype O:2 (strain ATCC 700819 /NCTC 11168)) (UniProt Q0P9D1); test: Binding affinity to Campylobacter jejuni NCTC 11168 PglD acetyltransferase expressed in Escherichia coli BL-21(DE3) strain (Stratagene) assessed as change in melting temperature at 100 uM by Sypro orange dye-based differential scanning fluorimetry
T2 sequence (whole entry): T1 sequence (Q0P9D1 whole entry)

[3] = molecular target: T2, UDP-N-acetylbacillosamine N-acetyltransferase (Campylobacter jejuni subsp. jejuni serotype O:2 (strain ATCC 700819 /NCTC 11168)); test: Effect on quaternary structure of Campylobacter jejuni NCTC 11168 PglD acetyltransferase expressed in Escherichia coli BL-21(DE3) strain (Stratagene) assessed as hydrodynamic radius of apo PgID at 250 uM by dynamic light scattering method (reference value: 34 Angstrom)
How it was run: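 DLS on 25 μM PglD with or without 250 μM inhibitor in 50 mM HEPES 7.5, 100 mM NaCl, 3% DMSO final. Scattering measured at 90° with 685 nm laser. Radius and polydispersity index derived with a Rayleigh scattering model.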

[4] = molecular target: T2, UDP-N-acetylbacillosamine N-acetyltransferase (Campylobacter jejuni subsp. jejuni serotype O:2 (strain ATCC 700819 /NCTC 11168)); test: Effect on quaternary structure of Campylobacter jejuni NCTC 11168 PglD acetyltransferase expressed in Escherichia coli BL-21(DE3) strain (Stratagene) assessed as polydispersity index of PgID at 250 uM by dynamic light scattering method (reference value: 31%)
How it was run: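 Recombinant C. jejuni PglD (His8-TEV construct, tag removed, Ni-NTA then size-exclusion purified) at 25 μM, with or without 250 μM inhibitor, in 50 mM HEPES 7.5, 100 mM NaCl, 3% DMSO final. Scattering measured at 90° with 685 nm laser; analysed with Rayleigh scattering model to give radius and polydispersity index.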

[5] = molecular target: T1, UDP-N-acetylbacillosamine N-acetyltransferase; test: Inhibition of Campylobacter jejuni NCTC 11168 PglD acetyltransferase expressed in Escherichia coli BL-21(DE3) strain (Stratagene) assessed as release of CoASH preincubated for 45 mins followed by addition of AcCoA and UDP-4-aminosugar measured after 30 mins by fragment-based high-throughput screening analysis
How it was run: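 End-point screen with compounds at 10 μM final. Started with 100 μM UDP-4-aminosugar, quenched at 30 min with 2 mM DTNB, 1 mM EDTA, 20% 1-propanol (final). Developed 5 min, read at 405 nm.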

[6] = molecular target: T1, UDP-N-acetylbacillosamine N-acetyltransferase; test: Competitive inhibition of Campylobacter jejuni NCTC 11168 PglD acetyltransferase expressed in Escherichia coli BL-21(DE3) strain (Stratagene) assessed as release of CoASH preincubated for 30 mins followed by addition of UDP-4-aminosugar and 2 fold excess AcCoA as substrate by Ellman's method
How it was run: (§1)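 Same continuous DTNB-coupled PglD assay: 30 min RT inhibitor–enzyme preincubation, 3 nM PglD, HEPES pH 7.8 buffer, A412 initial rates over 5 min. IC50 determined while raising one substrate above standard (300 μM AcCoA, 500 μM UDP-4-amino-sugar): AcCoA raised 2- or 5-fold, or UDP-4-amino-sugar raised to higher levels.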

[7] = molecular target: T2, UDP-N-acetylbacillosamine N-acetyltransferase (Campylobacter jejuni subsp. jejuni serotype O:2 (strain ATCC 700819 /NCTC 11168)); test: Competitive inhibition of Campylobacter jejuni NCTC 11168 PglD acetyltransferase expressed in Escherichia coli BL-21(DE3) strain (Stratagene) assessed as release of CoASH preincubated for 30 mins followed by addition of AcCoA and higher levels of UDP-4-aminosugar as substrate by Ellman's method; how it was run: as §1
[8] = molecular target: T1, UDP-N-acetylbacillosamine N-acetyltransferase; test: Competitive inhibition of Campylobacter jejuni NCTC 11168 PglD acetyltransferase expressed in Escherichia coli BL-21(DE3) strain (Stratagene) assessed as release of CoASH preincubated for 30 mins followed by addition of UDP-4-aminosugar and 5 fold excess AcCoA as substrate by Ellman's method; how it was run: as §1

| Structure (SMILES) | IC50 [1] [µM] | ΔTm [2] [°C] | also measured |
| --- | --- | --- | --- |
| Cc1ccccc1CCNc1nc(CCc2ccccc2)nc2sc(C(=O)O)c(C)c12 | 0.25 | 14.3 | – |
| Cc1c(C(=O)O)sc2nc(CCc3ccccc3)nc(NCCc3cccnc3)c12 | 0.34 | 12 | – |
| CNc1nc(CCc2cccc(NC(C)=O)c2)nc2sc(C(=O)O)c(C)c12 | 3.5 | – | – |
| CNc1nc(CCc2cccc(Cl)c2)nc2sc(C(=O)O)c(C)c12 | 2.1 | 9.4 | – |
| Cc1c(C(=O)O)sc2nc(CCc3ccccc3)nc(NCCc3ccccn3)c12 | 0.42 | 12.5 | – |
| Cc1c(C(=O)O)sc2nc(CCc3ccccc3)nc(NCCc3ccncc3)c12 | 0.39 | 12 | – |
| CC(=O)Nc1ccc(CCc2nc(NCCc3ccccn3)c3c(C)c(C(=O)O)sc3n2)cc1 | 0.28 | 11.5 | – |
| CNc1nc(CCc2ccc(NC(C)=O)cc2)nc2sc(C(=O)O)c(C)c12 | 2.4 | – | – |
| Cc1c(C(=O)O)sc2nc(CCc3ccccc3)nc(NCCc3cccc(F)c3)c12 | 0.39 | – | – |
| COc1cccc(CCNc2nc(CCc3ccccc3)nc3sc(C(=O)O)c(C)c23)c1 | 0.45 | – | – |
| Cc1c(C(=O)O)sc2nc(CCc3ccccc3)nc(NCCc3ccccc3F)c12 | 0.48 | 13.2 | – |
| Cc1c(C(=O)O)sc2nc(CCc3ccccc3)nc(NCCc3ccc4c(c3)OCO4)c12 | 0.59 | 11.5 | – |
| CO[C@H](CNc1nc(CCc2ccc(NC(C)=O)cc2)nc2sc(C(=O)O)c(C)c12)c1ccccc1 | 0.27 | 12.5 | Activity [3]: 36 Angstrom; Activity [4]: 24% |
| COc1ccc(CCNc2nc(CCc3ccccc3)nc3sc(C(=O)O)c(C)c23)cc1 | 0.54 | – | – |
| Cc1c(C(=O)O)sc2nc(CCc3ccccc3)nc(NCCc3ccccc3)c12 | 1.4 | 13.2 | – |
| CNc1nc(CCc2ccccc2)nc2sc(C(=O)O)c(C)c12 | 2.2 | 7.4 | – |
| CNc1nc(CCc2cccc(F)c2)nc2sc(C(=O)O)c(C)c12 | 2.3 | 8.9 | – |
| CNc1nc(CCc2ccccc2)nc2cc(C(=O)O)sc12 | 3.9 | 4.8 | – |
| Cc1ccc(CCNc2nc(CCc3ccccc3)nc3sc(C(=O)O)c(C)c23)cc1 | 0.72 | – | – |
| Cc1c(C(=O)O)sc2nc(/C=C/c3ccc4[nH]ccc4c3)[nH]c(=O)c12 | – | – | IC50 [5]: 1 µM |
| COc1ccccc1CCNc1nc(CCc2ccccc2)nc2sc(C(=O)O)c(C)c12 | 0.48 | 13.7 | – |

| Structure (SMILES) | IC50 [1] [µM] | ΔTm [2] [°C] | also measured |
| --- | --- | --- | --- |
| CNc1nc(CCc2cccc(OC)c2)nc2cc(C(=O)O)sc12 | 1.4 | 5.9 | – |
| Cc1c(C(=O)O)sc2nc(CCc3ccccc3)nc(NCCc3ccc(F)cc3)c12 | 0.42 | – | – |
| CNc1nc(CCCCc2ccccc2)nc2sc(C(=O)O)c(C)c12 | 4.1 | 7.4 | – |
| Cc1cccc(CCNc2nc(CCc3ccccc3)nc3sc(C(=O)O)c(C)c23)c1 | 0.42 | – | – |
| Cc1c(C(=O)O)sc2nc(CCc3ccccc3)nc(NC3Cc4ccccc4C3)c12 | 1 | – | – |
| Cc1c(C(=O)O)sc2nc(CCc3ccccc3)nc(NCCN)c12 | 1.6 | 3.6 | – |
| CO[C@@H](CNc1nc(C[C@H](C)c2ccccc2)nc2sc(C(=O)O)c(C)c12)c1ccccc1 | 2 | 9.4 | – |
| CO[C@H](CNc1nc(C[C@@H](C)c2ccccc2)nc2sc(C(=O)O)c(C)c12)c1ccccc1 | 0.42 | 9.9 | – |
| CO[C@H](CNc1nc(C[C@H](C)c2ccccc2)nc2sc(C(=O)O)c(C)c12)c1ccccc1 | 1.1 | 10.4 | – |
| CO[C@@H](CNc1nc(C[C@@H](C)c2ccccc2)nc2sc(C(=O)O)c(C)c12)c1ccccc1 | 0.87 | – | – |
| Cc1c(C(=O)O)sc2nc[nH]c(=O)c12 | – | – | IC50 [5]: 860 µM |
| CNc1nc(CCc2cccc(C(F)(F)F)c2)nc2sc(C(=O)O)c(C)c12 | 4.6 | 7.4 | – |
| COc1cc(CCNc2nc(CCc3ccccc3)nc3sc(C(=O)O)c(C)c23)cc(OC)c1 | 0.37 | – | IC50 [6]: 0.63 µM; inhibition [7]: Active; IC50 [8]: 1.4 µM |
| O=C(O)c1cc(-c2ccco2)[nH]n1 | – | – | IC50 [5]: 8400 µM |
| CC(=O)Nc1ccc(CCc2nc(NCCN)c3c(C)c(C(=O)O)sc3n2)cc1 | 1.4 | 5.3 | – |
| Cc1c(C(=O)O)sc2nc(CCc3ccccc3)nc(NCc3ccccc3)c12 | 4.5 | – | – |
| CNc1nc(CCc2cccc(OC)c2)nc2sc(C(=O)O)c(C)c12 | 1.1 | 8.4 | – |
| CNc1nc(CCc2ccccc2NC(C)=O)nc2sc(C(=O)O)c(C)c12 | 9 | – | – |
| CNc1nc(CCc2ccc3c(c2)OCO3)nc2sc(C(=O)O)c(C)c12 | 1.8 | 7.4 | – |
| Cc1c(C(=O)O)sc2nc(C(C)C)[nH]c(=O)c12 | – | – | IC50 [5]: 122 µM |
| CNc1nc(CCCc2ccccc2)nc2sc(C(=O)O)c(C)c12 | 4.4 | 7.9 | – |
